For data set [1], the target named is T1, Cystic fibrosis transmembrane conductance regulator (Homo sapiens, UniProt P13569). Description: Activation of wild-type CFTR (unknown origin) expressed in forskolin-stimulated CHO cells assessed as increase in iodide efflux at 100 uM by gamma counting. It counts as cell-based. The essentials:
(§1)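 Iodide efflux with a robotic system. Cells were loaded at 37 °C for 30 min in Krebs' solution with 1 mM KI and Na¹²⁵I so the label reached equilibrium. The first three aliquots (t0–t2) in cold Krebs' buffer gave the baseline, and compound medium was used for t3–t8. Residual radioactivity was extracted with 0.1 M NaOH/0.1% SDS and gamma-counted. Relative rate = k_peak − k_basal (min⁻¹), expressed as % of maximal activation. EC50 came from nonlinear regression.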
Target sequence in this assay (P13569 whole entry, looked up): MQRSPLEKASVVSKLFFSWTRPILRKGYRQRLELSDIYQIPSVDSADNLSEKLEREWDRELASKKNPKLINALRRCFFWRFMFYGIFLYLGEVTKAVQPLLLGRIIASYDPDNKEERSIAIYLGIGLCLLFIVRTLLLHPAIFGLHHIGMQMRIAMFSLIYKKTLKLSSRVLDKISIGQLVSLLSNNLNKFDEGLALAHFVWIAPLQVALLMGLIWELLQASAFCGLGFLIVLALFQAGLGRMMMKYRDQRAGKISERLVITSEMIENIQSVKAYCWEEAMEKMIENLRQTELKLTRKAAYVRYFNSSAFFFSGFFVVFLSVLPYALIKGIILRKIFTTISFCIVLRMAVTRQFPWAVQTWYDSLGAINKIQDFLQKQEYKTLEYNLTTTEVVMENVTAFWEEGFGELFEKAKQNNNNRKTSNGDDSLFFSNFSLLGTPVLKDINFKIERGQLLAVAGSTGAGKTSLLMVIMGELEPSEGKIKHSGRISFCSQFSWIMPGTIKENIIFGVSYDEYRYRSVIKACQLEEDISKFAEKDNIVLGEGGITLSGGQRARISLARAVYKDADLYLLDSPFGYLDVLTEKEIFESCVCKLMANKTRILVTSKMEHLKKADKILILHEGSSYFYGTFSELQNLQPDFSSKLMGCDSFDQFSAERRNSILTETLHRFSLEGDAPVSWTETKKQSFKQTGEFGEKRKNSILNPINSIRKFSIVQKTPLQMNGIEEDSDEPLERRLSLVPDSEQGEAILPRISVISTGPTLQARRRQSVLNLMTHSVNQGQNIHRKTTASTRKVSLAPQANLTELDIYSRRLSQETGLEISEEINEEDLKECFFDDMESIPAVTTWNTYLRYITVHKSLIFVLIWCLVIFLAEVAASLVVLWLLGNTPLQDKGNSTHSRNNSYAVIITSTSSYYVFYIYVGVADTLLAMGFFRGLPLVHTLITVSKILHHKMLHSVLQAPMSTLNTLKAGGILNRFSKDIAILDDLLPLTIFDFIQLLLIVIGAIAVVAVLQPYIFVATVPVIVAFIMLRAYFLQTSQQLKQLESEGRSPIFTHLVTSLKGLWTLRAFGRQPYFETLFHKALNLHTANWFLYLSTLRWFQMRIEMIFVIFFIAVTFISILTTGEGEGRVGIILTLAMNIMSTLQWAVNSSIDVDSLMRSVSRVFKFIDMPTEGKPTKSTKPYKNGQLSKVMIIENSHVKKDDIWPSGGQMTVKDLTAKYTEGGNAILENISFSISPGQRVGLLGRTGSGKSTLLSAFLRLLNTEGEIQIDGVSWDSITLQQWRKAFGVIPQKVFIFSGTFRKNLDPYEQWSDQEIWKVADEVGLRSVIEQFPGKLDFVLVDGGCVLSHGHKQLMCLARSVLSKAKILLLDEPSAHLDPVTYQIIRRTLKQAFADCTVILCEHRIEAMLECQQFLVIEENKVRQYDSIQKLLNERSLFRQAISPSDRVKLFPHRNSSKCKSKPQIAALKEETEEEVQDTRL

The target in data set [2] is T1, Cystic fibrosis transmembrane conductance regulator. The data set is described as follows: Activation of wild-type CFTR (unknown origin) expressed in forskolin-stimulated CHO cells assessed as increase in iodide efflux by gamma counting. It is filed as cell-based. The essentials: as §1
Target sequence in this assay (P13569 whole entry): as the sequence (P13569 whole entry, looked up) above
The test system of data set [3] is Rattus norvegicus. The data set is described as follows: Potentiation of isprenaline-induced salivary secretion in male Wistar rat assessed as net weight of saliva secreted at 30 uM, sc followed by treatment with 1 mM cholinergic inhibitor atropine. It is filed as functional, organism-based. The essentials:
(§2)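 Male Wistar rats (250–300 g) were held supine. Basal secretion was blocked with atropine (1 mM). Saline containing 1 mM atropine plus compound (30 µM), isoprenaline (10 µM) or both was then injected subcutaneously into the cheek. Saliva was collected on paper pieces changed every 4 min and weighed. Secretion rate = saliva weight / collection time (min) / body weight (g).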

The target of data set [4] is T1, Cystic fibrosis transmembrane conductance regulator. Description: Activation of CFTR in forskolin-stimulated human MM39 cells by DiSBAC2(3) dye based fluorescence analysis in presence of 1 uM CFTRinh-172. It counts as cell-based. Put shortly:
(§3)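 Human tracheal gland MM39 cells were imaged cell by cell with the potential-sensitive oxonol probe DiSBAC2(3) (ex 535 nm, em 560 nm). Signal is Fx = (Ft − F0)/F0 × 100 relative to the time of stimulus addition. Histograms show the stable fluorescence variation, as mean ± SEM. The CFTR inhibitor CFTRinh-172 was used at 1 µM. Runs were done with or without forskolin.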
Target sequence in this assay (P13569 whole entry, looked up): as above

For data set [5], the system named is Rattus norvegicus. The data set is described as follows: Effect on salivary secretion in male Wistar rat assessed as net weight of saliva secreted at 30 uM, sc followed by treatment with 1 mM cholinergic inhibitor atropine. It counts as functional, organism-based. The essentials: as §2
Data set [6] has as its target T1, Cystic fibrosis transmembrane conductance regulator. The data set is described as follows: Activation of CFTR in forskolin-stimulated human MM39 cells by DiSBAC2(3) dye based fluorescence analysis. It counts as cell-based. Put shortly:
as §3
Target sequence in this assay (P13569 whole entry, looked up): as above

Data set [7] has as its system Cystic fibrosis transmembrane conductance regulator (Homo sapiens), P13569 [F508del]. The data set is described as follows: (§4) Activation of CFTR F508 deletion mutant in forskolin-stimulated and miglustat-corrected human […] cells assessed as increase in iodide efflux by gamma counting. It is filed as cell-based. Put shortly:
as §1

Data set [8] addresses Cystic fibrosis transmembrane conductance regulator (Homo sapiens, UniProt P13569, F508DEL). The data set is described as §4. It counts as cell-based. The essentials: as §1
Another data set deals with CHO. Description: Cytotoxicity against wild-type CFTR transfected CHO cells upto 300 uM after 24 hrs by MTT assay. It is filed as cell-based, Cricetulus griseus. As to conditions: chinese hamster. The essentials:
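Wt-CFTR CHO cells were exposed for 24 h, and viability was read by MTT reduction to formazan. Controls were untreated cells and cells deprived of medium for 24 h.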
A general note: Tetrazolium dyes change colour on reduction, which living cells bring about.

Data set [9] deals with T1, Cystic fibrosis transmembrane conductance regulator. Description: Activation of CFTR in human MM39 cells by DiSBAC2(3) dye based fluorescence analysis in presence of 1 uM CFTRinh-172. It counts as cell-based. Put shortly: as §3
Target sequence in this assay (P13569 whole entry, looked up): as above
The target is the same in data set [10]. The data set is described as follows: Activation of CFTR in human MM39 cells by DiSBAC2(3) dye based fluorescence analysis. It is filed as cell-based. The essentials: as §3
Target sequence in this assay (P13569 whole entry, looked up): as above

Each structure is given as a SMILES string. Activity calls are given as the source filed them. The calls are words filed in the database; no cut-off is given here.

Sequence of Cystic fibrosis transmembrane conductance regulator (Homo sapiens, UniProt P13569, F508DEL) (P13569 as listed by the source): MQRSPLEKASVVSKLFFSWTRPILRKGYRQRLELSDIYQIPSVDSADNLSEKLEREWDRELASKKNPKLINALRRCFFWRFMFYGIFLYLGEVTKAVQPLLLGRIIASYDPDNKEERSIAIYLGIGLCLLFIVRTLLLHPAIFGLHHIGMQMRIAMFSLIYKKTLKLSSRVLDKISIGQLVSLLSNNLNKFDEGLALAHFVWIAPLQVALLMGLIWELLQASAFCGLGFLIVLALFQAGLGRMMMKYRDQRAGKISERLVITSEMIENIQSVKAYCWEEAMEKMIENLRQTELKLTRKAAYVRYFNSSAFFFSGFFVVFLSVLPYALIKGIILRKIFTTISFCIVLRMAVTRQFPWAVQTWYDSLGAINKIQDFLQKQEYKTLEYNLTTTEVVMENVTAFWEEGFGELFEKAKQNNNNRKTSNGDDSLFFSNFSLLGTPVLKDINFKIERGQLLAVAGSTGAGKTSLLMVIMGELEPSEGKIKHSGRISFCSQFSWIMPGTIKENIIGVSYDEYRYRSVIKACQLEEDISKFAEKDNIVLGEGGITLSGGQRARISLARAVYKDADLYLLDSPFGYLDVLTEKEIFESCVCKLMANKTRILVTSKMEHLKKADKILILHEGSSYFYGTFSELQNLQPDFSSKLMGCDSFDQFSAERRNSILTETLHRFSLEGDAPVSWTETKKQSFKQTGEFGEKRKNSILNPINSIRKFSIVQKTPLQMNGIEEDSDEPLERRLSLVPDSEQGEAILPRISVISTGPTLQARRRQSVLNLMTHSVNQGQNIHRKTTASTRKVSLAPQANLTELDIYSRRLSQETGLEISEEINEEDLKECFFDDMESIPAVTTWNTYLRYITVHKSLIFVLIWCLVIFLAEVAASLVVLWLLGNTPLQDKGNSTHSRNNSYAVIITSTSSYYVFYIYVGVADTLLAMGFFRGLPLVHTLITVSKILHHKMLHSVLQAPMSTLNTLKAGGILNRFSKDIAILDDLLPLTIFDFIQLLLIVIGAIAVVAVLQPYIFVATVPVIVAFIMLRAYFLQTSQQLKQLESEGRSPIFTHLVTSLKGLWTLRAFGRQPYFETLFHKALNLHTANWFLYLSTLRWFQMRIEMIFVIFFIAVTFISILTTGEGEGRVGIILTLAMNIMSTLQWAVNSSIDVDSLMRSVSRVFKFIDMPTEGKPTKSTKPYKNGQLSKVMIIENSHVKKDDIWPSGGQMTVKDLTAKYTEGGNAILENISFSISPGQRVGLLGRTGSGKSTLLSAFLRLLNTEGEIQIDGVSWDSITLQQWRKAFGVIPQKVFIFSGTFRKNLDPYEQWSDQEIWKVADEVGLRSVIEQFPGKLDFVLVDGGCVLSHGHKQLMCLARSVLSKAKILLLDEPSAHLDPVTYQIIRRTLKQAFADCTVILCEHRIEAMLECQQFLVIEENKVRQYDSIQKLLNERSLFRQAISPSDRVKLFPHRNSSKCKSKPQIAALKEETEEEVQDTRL
Sequence of Cystic fibrosis transmembrane conductance regulator (Homo sapiens), P13569 [F508del] (P13569 as listed by the source): as above

Take `C[C@]1(C(=O)O)N=C2c3ncn(CCCc4ccccc4)c3N=CN2[C@](C)(O)[C@@H]1O`: in data set [1], the outcome was inactive.

In the case of `CC(C)n1cnc2c1N=CN1C2=N[C@](C)(C(=O)O)[C@@H](O)[C@@]1(C)O`, the result in data set [1] was inactive.

Regarding `Cn1cnc2c1N=CN1C2=N[C@](C)(C(=O)O)[C@@H](O)[C@@]1(C)O`, the outcome in data set [1] was inactive.

With `CCCCn1cnc2c1N=CN1C2=N[C@](C)(C(=O)O)[C@@H](O)[C@@]1(C)O`, in data set [1], the result was inactive.

A word on the EC50: it is the concentration that produces a half-maximal response. On to `C=CCn1cnc2c1N=CN1C2=N[C@](C)(C(=O)O)[C@@H](O)[C@@]1(C)O`, for which the EC50 in [2] came to 7.5 µM; in data set [8], 104 µM. Further, the result (in the data set on Rattus norvegicus [3]; in data set [6]; in [1]; in [10]) was Active. The result (in [4]; in the data set with Rattus norvegicus [5]; in data set [9]) was inactive. Further, the Activity entry was “Dose-dependent effect” in data set [7] and “Non-toxic” in the data set on CHO.

Turning to `C[C@]1(C(=O)O)N=C2c3ncn(CCCO)c3N=CN2[C@](C)(O)[C@@H]1O`, in data set [1], the outcome was inactive.

`C[C@]1(C(=O)O)N=C2c3ncn(Cc4ccccc4)c3N=CN2[C@](C)(O)[C@@H]1O`: the outcome in data set [1] was inactive.

For the compound `CCn1cnc2c1N=CN1C2=N[C@](C)(C(=O)O)[C@@H](O)[C@@]1(C)O`, in [1], the outcome was inactive.

As to `C#CCn1cnc2c1N=CN1C2=N[C@](C)(C(=O)O)[C@@H](O)[C@@]1(C)O`, in [1], the result was inactive.

Take `C=CCn1cnc2c1N=CN1C2=N[C@](C)(C(=O)O)[C@H](O)[C@]1(C)O`: in data set [2], the concentration for a half-maximal effect (EC50) was 2.1 µM.

For the origin of these results see ChEMBL document CHEMBL3297677, “A new 9-alkyladenine-cyclic methylglyoxal diadduct activates wt- and F508del-cystic fibrosis transmembrane conductance regulator (CFTR) in vitro and in vivo” (Eur J Med Chem, 2014).
